Data on five molecules can be found in ChEMBL document CHEMBL1821701, “Stereochemical analysis of leubethanol, an anti-TB-active serrulatane, from Leucophyllum frutescens” (2011).

What all share (assay type): functional
The test system of test [1] is Mycobacterium tuberculosis. The test can be described thus: Antitubercular activity against multidrug-resistant Mycobacterium tuberculosis CIBIN/UMF15:99 isolate by microplate Alamar blue assay. In a few lines:
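Modified microplate Alamar Blue assay. H37Rv ATCC 27294 is susceptible to streptomycin, isoniazid, rifampin, ethambutol and pyrazinamide. Clinical isolate CIBIN/UMF15:99 is resistant to the same five drugs. Test stocks were 2 mg/mL in 20% DMSO in Middlebrook 7H9 broth, filter-sterilized. Final concentrations ran from 100 to 0.78 µg/mL. Read-out was MIC, at least in triplicate.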

Test [2] deals with Mycobacterium tuberculosis. The test can be described thus: Antitubercular activity against multidrug-resistant Mycobacterium tuberculosis CIBIN/UMF15:99 isolate by microplate Alamar blue assay relative to streptomycin.
Test [3] deals with Mycobacterium tuberculosis. Kind of test: Antitubercular activity against multidrug-resistant Mycobacterium tuberculosis CIBIN/UMF15:99 isolate by microplate Alamar blue assay relative to rifampin.

In brackets after ≈: the same amount, converted by molar mass. Where only a bound is given, the exact number is not on record here.

With `CO[C@H]1/C=C/O[C@@]2(C)Oc3c(C)c(O)c4c(O)c(c(/C=N/N5CCN(C)CC5)c(O)c4c3C2=O)NC(=O)/C(C)=C\C=C\[C@H](C)[C@H](O)[C@@H](C)[C@@H](O)[C@@H](C)[C@H](OC(C)=O)[C@@H]1C` [RIFAMPIN], the MIC in test [1] was over 100 µg/mL.

Take `CC(C)=CCC[C@H](C)[C@@H]1CC[C@@H](C)c2c(O)cc(C)cc21` [LEUBETHANOL]: it took 6.3 µg/mL (≈ 22 µM) to inhibit growth in test [1] (MIC). The Ratio in test [2] and in test [3] was 16 each time.

Molecule `NNC(=O)c1ccncc1` [ISONIAZID] registered an MIC in test [1] of 3.1 µg/mL (≈ 22.6 µM).

Molecule `CN[C@@H]1[C@H](O[C@H]2[C@H](O[C@H]3[C@H](O)[C@@H](O)[C@H](N=C(N)N)[C@@H](O)[C@@H]3N=C(N)N)O[C@@H](C)[C@]2(O)C=O)O[C@@H](CO)[C@H](O)[C@H]1O` [STREPTOMYCIN] gave an MIC in test [1] of over 100 µg/mL.

For the molecule `CC[C@@H](CO)NCCN[C@@H](CC)CO` [ETHAMBUTOL], the MIC in test [1] was found to be 8 µg/mL (≈ 39.2 µM).
